Drawing on ChEMBL document CHEMBL2311437, “Synthesis, molecular docking and evaluation of thiazolyl-pyrazoline derivatives containing benzodioxole as potential anticancer agents” (Bioorg Med Chem, 2013), this text covers IC50, Activity and inhibition for 21 molecules.

Assay [1] relates to MCF7. Nature of the assay: Antiproliferative activity against human MCF7 cells after 48 hrs by MTT assay. In kind it is functional, cell-based. Particulars: MCF7, 48 h. On the technique in general: Tetrazolium assays rely on reduction of a dye to a coloured formazan, in cell work by metabolically active cells.
The nature of assay [2]: Antiproliferative activity against mouse B16/F10 cells after 48 hrs by MTT assay. The assay is classed as functional, cell-based. As to conditions: B16-F10, 48 h. The procedure, abridged:
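Cells seeded 7×10^3/well, grown 24 h, then exposed 48 h to compounds at final 0.1–100 µg/mL. MTT (5 mg/mL in PBS) added for 4 h, then 10% SDS in 0.01 N HCl, 18 h at 37 °C. Absorbance read at 570 nm. Survival given as % of untreated cells. IC50 taken from replicates of 6 wells over at least three independent experiments.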

In assay [3] the test system is MCF7. Kind of assay: Induction of apoptosis in human MCF7 cells assessed as increase in cleaved caspase 3 levels after 24 hrs by Western blotting method. The assay is classed as functional, cell-based. The procedure, abridged: (§1)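 Cells treated 24 h, harvested and lysed in Tris pH 7.5/NaCl/NP-40 buffer with phosphatase and protease inhibitors. Protein quantified by BCA. Separation by 10% SDS–PAGE, transfer to PVDF, blocking in 5% milk 2 h at RT. Probed overnight at 4 °C with anti-HER-2 or anti-cleaved caspase 3, then HRP secondary antibody.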
Background: Immunoblotting shows a protein as a band on a membrane.

The target in assay [4] is Receptor tyrosine-protein kinase erbB-2 (Mus musculus) (UniProt P70424). Nature of the assay: Inhibition of HER2 in mouse B16/F10 cells assessed as down regulation of HEr2 protein levels after 24 hrs by Western blotting method. The assay is classed as cell-based. The procedure, abridged:
as §1

The target in assay [5] is Receptor tyrosine-protein kinase erbB-2 (Homo sapiens, UniProt P04626). Kind of assay: Inhibition of human HER2 cytoplasmic domain (amino acids 676 to 1245) expressed in Sf9 cells by DELFIA time resolved fluorometry. In short, it runs like this:
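His6-tagged HER-2 was expressed in Sf-9 cells (3-day infection) and Ni-NTA purified at 4 °C. Assay measures autophosphorylation. Compound in 25 mM HEPES pH 7.4 (DMSO <0.1%) preincubated 10 min at RT with 12.5 ng enzyme. Then buffer (MnCl2, Na3VO4, DTT) and 0.1 mM ATP-50 mM MgCl2 (stock mix) added for 1 h. Readout: europium anti-phosphotyrosine, 1 h, ex 340/em 615 nm. IC50 from eight-concentration inhibition curves.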

Assay [6] deals with B16-F10. Nature of the assay: Induction of apoptosis in mouse B16/F10 cells assessed as increase in cleaved caspase 3 levels after 24 hrs by Western blotting method. The assay is classed as functional, cell-based. The procedure, abridged:
as §1

Sequence of Receptor tyrosine-protein kinase erbB-2 (P04626 whole entry, the tested form may be a part): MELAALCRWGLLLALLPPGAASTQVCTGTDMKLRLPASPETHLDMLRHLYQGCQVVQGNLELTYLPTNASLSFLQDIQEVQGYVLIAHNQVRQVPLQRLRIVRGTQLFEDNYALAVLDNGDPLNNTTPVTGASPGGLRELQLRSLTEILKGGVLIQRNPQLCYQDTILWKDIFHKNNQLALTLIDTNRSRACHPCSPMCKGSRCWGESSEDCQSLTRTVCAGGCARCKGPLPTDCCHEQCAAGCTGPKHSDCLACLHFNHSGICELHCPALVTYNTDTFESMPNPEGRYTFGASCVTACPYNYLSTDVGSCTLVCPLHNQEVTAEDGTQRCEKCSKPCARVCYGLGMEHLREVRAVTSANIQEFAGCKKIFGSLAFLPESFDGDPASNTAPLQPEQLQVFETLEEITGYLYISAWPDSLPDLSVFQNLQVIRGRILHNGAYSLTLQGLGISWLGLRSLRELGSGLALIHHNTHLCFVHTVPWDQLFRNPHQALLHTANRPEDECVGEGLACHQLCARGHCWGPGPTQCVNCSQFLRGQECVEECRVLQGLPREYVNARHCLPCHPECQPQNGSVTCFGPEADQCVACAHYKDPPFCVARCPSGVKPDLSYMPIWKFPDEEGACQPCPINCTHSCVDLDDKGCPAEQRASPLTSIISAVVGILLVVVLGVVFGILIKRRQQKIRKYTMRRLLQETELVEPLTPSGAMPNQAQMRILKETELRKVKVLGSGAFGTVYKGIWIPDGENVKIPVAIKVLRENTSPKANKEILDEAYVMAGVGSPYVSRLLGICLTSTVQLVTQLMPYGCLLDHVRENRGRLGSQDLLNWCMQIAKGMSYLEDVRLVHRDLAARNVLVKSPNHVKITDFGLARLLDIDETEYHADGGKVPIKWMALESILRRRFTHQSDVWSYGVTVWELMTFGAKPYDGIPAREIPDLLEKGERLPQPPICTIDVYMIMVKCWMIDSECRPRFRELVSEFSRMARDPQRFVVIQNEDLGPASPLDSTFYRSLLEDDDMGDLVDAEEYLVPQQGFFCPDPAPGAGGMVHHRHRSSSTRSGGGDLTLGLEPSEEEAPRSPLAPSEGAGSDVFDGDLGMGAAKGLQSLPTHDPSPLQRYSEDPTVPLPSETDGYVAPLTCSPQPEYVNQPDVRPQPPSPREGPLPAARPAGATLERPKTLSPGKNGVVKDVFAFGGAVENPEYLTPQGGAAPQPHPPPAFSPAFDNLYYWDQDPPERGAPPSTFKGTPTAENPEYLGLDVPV
Sequence of Receptor tyrosine-protein kinase erbB-2 (Mus musculus) (P70424 whole entry): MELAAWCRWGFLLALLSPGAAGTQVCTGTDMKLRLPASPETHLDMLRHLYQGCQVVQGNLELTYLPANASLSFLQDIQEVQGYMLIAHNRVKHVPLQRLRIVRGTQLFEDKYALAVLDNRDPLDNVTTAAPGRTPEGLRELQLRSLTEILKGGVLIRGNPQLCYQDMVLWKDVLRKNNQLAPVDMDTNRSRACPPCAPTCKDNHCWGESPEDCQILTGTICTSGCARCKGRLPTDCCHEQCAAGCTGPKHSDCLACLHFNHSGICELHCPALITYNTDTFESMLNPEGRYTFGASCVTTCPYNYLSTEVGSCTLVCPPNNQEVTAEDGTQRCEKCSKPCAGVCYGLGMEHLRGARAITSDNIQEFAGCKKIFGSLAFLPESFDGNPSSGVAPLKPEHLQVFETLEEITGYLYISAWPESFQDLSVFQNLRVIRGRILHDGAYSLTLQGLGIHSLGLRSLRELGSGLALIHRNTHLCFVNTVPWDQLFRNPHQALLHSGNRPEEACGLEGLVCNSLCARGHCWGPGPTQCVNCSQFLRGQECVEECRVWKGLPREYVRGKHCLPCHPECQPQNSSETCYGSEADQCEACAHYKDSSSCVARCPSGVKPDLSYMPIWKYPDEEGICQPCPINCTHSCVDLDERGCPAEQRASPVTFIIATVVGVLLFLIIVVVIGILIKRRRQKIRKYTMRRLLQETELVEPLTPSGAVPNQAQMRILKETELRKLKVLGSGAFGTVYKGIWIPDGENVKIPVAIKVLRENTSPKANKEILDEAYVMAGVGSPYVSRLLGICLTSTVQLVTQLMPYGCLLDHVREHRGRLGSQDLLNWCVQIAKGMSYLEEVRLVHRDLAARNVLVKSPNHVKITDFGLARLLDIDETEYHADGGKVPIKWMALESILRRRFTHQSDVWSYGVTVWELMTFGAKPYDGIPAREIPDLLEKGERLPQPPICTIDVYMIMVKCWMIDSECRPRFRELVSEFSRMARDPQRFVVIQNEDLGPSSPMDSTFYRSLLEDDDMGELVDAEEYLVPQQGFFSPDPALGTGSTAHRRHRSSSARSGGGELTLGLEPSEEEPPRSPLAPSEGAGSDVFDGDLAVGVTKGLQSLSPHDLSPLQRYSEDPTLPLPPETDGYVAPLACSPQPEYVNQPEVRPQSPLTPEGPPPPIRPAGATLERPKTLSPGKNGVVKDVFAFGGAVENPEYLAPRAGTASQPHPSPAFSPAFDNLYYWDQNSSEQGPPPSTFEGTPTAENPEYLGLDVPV

Take `COc1ccc(C2=NN(c3nc(-c4ccc(Br)cc4)cs3)C(c3ccc4c(c3)OCO4)C2)cc1` (stereo not given): the concentration for half-maximal inhibition (IC50) – broadly, the concentration that gives 50% inhibition – in assay [1] is 2470 nM; in assay [2], 2540 nM.

Consider `Brc1ccc(C2=NN(c3nc(-c4ccc(Br)cc4)cs3)C(c3ccc4c(c3)OCO4)C2)cc1` (stereo not given), for which the Activity entry in assay [3] and in assay [6] was “Dose-dependent effect” throughout. The inhibition result in assay [4] is “Dose-dependent effect”. For the same molecule, the half-inhibitory concentration (IC50) worked out at 180 nM in assay [5], 90 nM in assay [1] and 120 nM in assay [2].

For the molecule `COc1ccc(-c2csc(N3N=C(c4ccc(Br)cc4)CC3c3ccc4c(c3)OCCO4)n2)cc1` (stereo not given), the IC50 in assay [5] is 1320 nM; in assay [1] it was 870 nM; in assay [2] it was 1120 nM.

On to `COc1ccc(C2=NN(c3nc(-c4ccc(OC)cc4)cs3)C(c3ccc4c(c3)OCCO4)C2)cc1` (stereo not given), for which the IC50 in assay [1] was determined as 2730 nM; in assay [2] it was 3010 nM.

Regarding `COc1ccc(C2=NN(c3nc(-c4ccc(OC)cc4)cs3)C(c3ccc4c(c3)OCO4)C2)cc1` (stereo not given), the IC50 was determined as 2730 nM in assay [1] and 2670 nM in assay [2].

With `Fc1ccc(C2=NN(c3nc(-c4ccc(Br)cc4)cs3)C(c3ccc4c(c3)OCCO4)C2)cc1` (stereo not given), the IC50 in assay [1] came to 4200 nM; in assay [2], 4110 nM.

`COc1ccc(C2=NN(c3nc(-c4ccc(Br)cc4)cs3)C(c3ccc4c(c3)OCCO4)C2)cc1` (stereo not given): the IC50 in assay [1] came out at 2540 nM; in assay [2], 2520 nM.

Regarding `C#Cc1cccc(Nc2ncnc3cc(OCCOC)c(OCCOC)cc23)c1` [ERLOTINIB], the IC50 in assay [2] worked out at 50 nM.

Turning to `COc1ccc(-c2csc(N3N=C(c4ccc(Cl)cc4)CC3c3ccc4c(c3)OCCO4)n2)cc1` (stereo not given), the results for the IC50 in assay [1] and in assay [2] were 3030 nM and 3120 nM, respectively.

Turning to `Clc1ccc(C2=NN(c3nc(-c4ccc(Br)cc4)cs3)C(c3ccc4c(c3)OCO4)C2)cc1` (stereo not given), the IC50 in assay [5] is 2380 nM; in assay [1], 1720 nM; in assay [2] it was 1510 nM.

For `COc1ccc(-c2csc(N3N=C(c4ccc(F)cc4)CC3c3ccc4c(c3)OCCO4)n2)cc1` (stereo not given), the IC50 is 4530 nM in assay [1] and 4430 nM in assay [2].

Turning to `Fc1ccc(C2=NN(c3nc(-c4ccc(Br)cc4)cs3)C(c3ccc4c(c3)OCO4)C2)cc1` (stereo not given), the IC50 in assay [1] amounted to 3430 nM; in assay [2], 3810 nM.

Turning to `Clc1ccc(C2=NN(c3nc(-c4ccc(Br)cc4)cs3)C(c3ccc4c(c3)OCCO4)C2)cc1` (stereo not given), the IC50 in assay [1] worked out at 2230 nM; in assay [2], 2150 nM.

In the case of `COc1ccc(-c2csc(N3N=C(c4ccc(C)cc4)CC3c3ccc4c(c3)OCCO4)n2)cc1` (stereo not given), the IC50 in assay [1] was 2680 nM; in assay [2] it was 2870 nM.

Take `Cc1ccc(C2=NN(c3nc(-c4ccc(Br)cc4)cs3)C(c3ccc4c(c3)OCCO4)C2)cc1` (stereo not given): the IC50 in assay [1] stood at 1590 nM; in assay [2] it was 1680 nM.

Turning to `Cc1ccc(C2=NN(c3nc(-c4ccc(Br)cc4)cs3)C(c3ccc4c(c3)OCO4)C2)cc1` (stereo not given), the IC50 in assay [5] came out at 2230 nM; in assay [1], 1410 nM; in assay [2] it was 1390 nM.

On to `COc1ccc(-c2csc(N3N=C(c4ccc(F)cc4)CC3c3ccc4c(c3)OCO4)n2)cc1` (stereo not given), for which the IC50 amounted to 3650 nM in assay [1] and 3980 nM in assay [2].

With `Brc1ccc(C2=NN(c3nc(-c4ccc(Br)cc4)cs3)C(c3ccc4c(c3)OCCO4)C2)cc1` (stereo not given), the IC50 in assay [5] is 460 nM; in assay [1], 320 nM; in assay [2], 430 nM.

In the case of `COc1ccc(-c2csc(N3N=C(c4ccc(Br)cc4)CC3c3ccc4c(c3)OCO4)n2)cc1` (stereo not given), the IC50 came to 850 nM in assay [5], 270 nM in assay [1] and 320 nM in assay [2].

Take `COc1ccc(-c2csc(N3N=C(c4ccc(Cl)cc4)CC3c3ccc4c(c3)OCO4)n2)cc1` (stereo not given): the IC50 in assay [1] was found to be 2410 nM; in assay [2], 2320 nM.

As to `COc1ccc(-c2csc(N3N=C(c4ccc(C)cc4)CC3c3ccc4c(c3)OCO4)n2)cc1` (stereo not given), the half-maximal inhibitory concentration (IC50) amounted to 1430 nM in assay [1] and 1520 nM in assay [2].
